From ChEMBL document CHEMBL1139157, “2,5-Disubstituted pyridines: the discovery of a novel series of 5-HT2A ligands” (Bioorg Med Chem Lett, 2007)
Blank lines part the entries; values can stand above or below the molecule they belong to.

Assays:
[1] = molecular target: Serotonin 2 receptors; 5-HT2a & 5-HT2c (Homo sapiens) (UniProt P28223+P28335); assay: Selectivity for human 5HT2A receptor over human 5HT2C receptor
[2] = molecular target: 5-hydroxytryptamine receptor 2A (Homo sapiens, UniProt P28223); assay: Displacement of [3H]ketanserin from human 5HT2A receptor expressed in CHO cells; type: cell-based
Sequence of 5-hydroxytryptamine receptor 2A (P28223 whole entry): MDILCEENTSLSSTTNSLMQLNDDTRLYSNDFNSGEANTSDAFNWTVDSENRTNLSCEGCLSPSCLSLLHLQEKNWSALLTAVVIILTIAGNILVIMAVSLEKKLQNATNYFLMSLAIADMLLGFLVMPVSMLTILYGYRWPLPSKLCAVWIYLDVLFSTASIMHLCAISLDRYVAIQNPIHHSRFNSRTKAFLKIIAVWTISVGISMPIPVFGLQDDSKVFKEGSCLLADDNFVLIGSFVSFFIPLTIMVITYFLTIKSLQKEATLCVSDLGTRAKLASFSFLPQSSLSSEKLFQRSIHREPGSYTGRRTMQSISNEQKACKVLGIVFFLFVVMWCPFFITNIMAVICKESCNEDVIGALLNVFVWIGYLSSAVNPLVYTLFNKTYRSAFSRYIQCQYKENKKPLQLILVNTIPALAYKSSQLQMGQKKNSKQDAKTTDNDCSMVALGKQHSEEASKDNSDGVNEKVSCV

[3] = molecular target: Voltage-gated inwardly rectifying potassium channel KCNH2 (Homo sapiens, UniProt Q12809); assay: Displacement of [3H]dofetilide from hERG expressed in HEK cells; type: cell-based, HEK293
Sequence of Voltage-gated inwardly rectifying potassium channel KCNH2 (Q12809 whole entry): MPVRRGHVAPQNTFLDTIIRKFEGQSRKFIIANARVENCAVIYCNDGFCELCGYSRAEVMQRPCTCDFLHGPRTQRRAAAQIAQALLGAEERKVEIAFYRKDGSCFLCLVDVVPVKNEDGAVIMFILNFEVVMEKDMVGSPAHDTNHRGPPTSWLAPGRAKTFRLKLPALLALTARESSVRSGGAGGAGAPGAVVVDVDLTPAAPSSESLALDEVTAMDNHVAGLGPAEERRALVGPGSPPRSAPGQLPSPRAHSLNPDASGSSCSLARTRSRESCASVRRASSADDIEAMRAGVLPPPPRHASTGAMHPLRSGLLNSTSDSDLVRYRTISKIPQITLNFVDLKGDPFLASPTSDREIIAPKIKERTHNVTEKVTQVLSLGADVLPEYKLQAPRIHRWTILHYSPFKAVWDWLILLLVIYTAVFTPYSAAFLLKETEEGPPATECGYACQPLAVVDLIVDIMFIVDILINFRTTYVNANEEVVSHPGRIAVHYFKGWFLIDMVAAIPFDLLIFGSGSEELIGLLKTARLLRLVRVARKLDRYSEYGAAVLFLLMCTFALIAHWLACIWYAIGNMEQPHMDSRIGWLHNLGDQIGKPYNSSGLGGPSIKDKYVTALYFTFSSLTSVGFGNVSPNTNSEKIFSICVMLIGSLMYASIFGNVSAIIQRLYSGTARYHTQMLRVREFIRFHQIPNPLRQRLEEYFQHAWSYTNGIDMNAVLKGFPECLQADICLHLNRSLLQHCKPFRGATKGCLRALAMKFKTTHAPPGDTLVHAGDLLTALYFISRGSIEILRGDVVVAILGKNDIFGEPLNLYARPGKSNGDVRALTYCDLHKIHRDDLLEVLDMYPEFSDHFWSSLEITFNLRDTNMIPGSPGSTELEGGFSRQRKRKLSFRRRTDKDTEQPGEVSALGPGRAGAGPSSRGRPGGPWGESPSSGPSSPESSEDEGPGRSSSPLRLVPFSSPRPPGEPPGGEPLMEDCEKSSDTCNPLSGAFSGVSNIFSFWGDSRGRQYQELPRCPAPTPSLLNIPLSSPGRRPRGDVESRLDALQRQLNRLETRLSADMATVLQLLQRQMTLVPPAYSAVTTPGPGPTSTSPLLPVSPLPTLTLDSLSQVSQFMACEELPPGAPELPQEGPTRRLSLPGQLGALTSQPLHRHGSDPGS

[4] = molecular target: T1, 5-hydroxytryptamine receptor 2C (Homo sapiens, UniProt P28335); assay: Displacement of [3H][…] from human 5HT2C receptor expressed in CHO cells; type: cell-based
T1 sequence (P28335 whole entry): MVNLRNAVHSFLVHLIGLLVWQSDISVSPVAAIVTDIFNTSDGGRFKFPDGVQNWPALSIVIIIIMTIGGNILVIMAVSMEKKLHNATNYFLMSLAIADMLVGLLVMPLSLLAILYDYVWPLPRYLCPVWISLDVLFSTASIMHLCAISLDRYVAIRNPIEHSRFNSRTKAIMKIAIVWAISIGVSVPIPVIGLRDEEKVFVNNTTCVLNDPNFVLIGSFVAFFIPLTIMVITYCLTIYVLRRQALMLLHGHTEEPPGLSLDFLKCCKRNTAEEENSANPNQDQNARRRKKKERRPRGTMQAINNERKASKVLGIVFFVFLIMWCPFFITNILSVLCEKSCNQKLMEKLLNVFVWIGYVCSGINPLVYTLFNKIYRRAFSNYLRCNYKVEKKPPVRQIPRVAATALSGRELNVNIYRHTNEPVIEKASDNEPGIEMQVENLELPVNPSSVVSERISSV

D(2) dopamine receptor = D(2) dopamine receptor (Homo sapiens, UniProt P14416); assay: Displacement of [3H]spiperone from human dopamine D2 receptor expressed in CHO cells; type: cell-based
Sequence of D(2) dopamine receptor (P14416 whole entry): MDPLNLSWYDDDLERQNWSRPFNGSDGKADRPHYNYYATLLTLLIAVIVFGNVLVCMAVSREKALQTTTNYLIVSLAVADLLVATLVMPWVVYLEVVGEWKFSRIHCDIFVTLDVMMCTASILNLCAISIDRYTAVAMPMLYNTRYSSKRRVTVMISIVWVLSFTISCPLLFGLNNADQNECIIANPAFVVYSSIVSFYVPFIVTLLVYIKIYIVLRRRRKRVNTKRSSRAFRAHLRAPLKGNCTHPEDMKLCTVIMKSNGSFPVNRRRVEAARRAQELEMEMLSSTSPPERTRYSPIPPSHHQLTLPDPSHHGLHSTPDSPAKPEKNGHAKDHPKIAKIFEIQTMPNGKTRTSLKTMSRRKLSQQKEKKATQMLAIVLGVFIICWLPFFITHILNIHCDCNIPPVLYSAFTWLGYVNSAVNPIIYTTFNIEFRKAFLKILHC

Rattus norvegicus = assay: Receptor occupancy ex vivo by displacement of tritiated radioligand from 5HT2A receptor in rat at 5 mg/kg, po; type: functional
Procedure, shortened: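 Rats dosed 5 mg/kg po; [3H] selective 5-HT2A radioligand (6 lCi) given by tail vein injection. Read at 1 h. Occupancy (%) = 100 − [100·(compound counts/vehicle counts)], with vehicle counts taken as total binding.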

[5] = Drug level in rat brain at 5 mg/kg, po after 1 hr; type: ADME, organism-based; set-up: dose 5 mg/kg, route oral; settings: read-out: Drug uptake
Procedure, shortened: (§1)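 Rats given 5 mg/kg po, with a radiolabeled selective 5-HT2A ligand co-administered; drug concentrations in plasma and brain measured at 1 h after dosing.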

[6] = Drug level in rat plasma at 5 mg/kg, po after 1 hr; type: ADME, organism-based; set-up: dose 5 mg/kg, route oral; procedure, shortened: as §1

Sequence of Serotonin 2 receptors; 5-HT2a & 5-HT2c (Homo sapiens) (P28223 whole entry, looked up, one chain of several): as the sequence (P28223 whole entry) above

- Ratio Ki [1]: 80
SMILES: [O-][S+](c1ccccc1)c1ccc(/C=C/c2ccc(F)cc2F)nc1 (single isomer, unassigned; form 1) [listing 1 of 2 here]

- Ki [2]: 0.0077 µM
- Ratio Ki [1]: 26
- Ki [4]: 0.2 µM
- Ki (D(2) dopamine receptor): > 2 µM
SMILES: [O-][S+](c1ccccc1)c1ccc(/C=C/c2ccc(F)cc2)nc1 (configuration not stated)
- Ki [3]: 3.9 µM

- Ki [2]: 0.065 µM
- Ki (D(2) dopamine receptor): > 2 µM
SMILES: COc1cc(F)ccc1/C=C/c1ccc(S(=O)(=O)c2ccccc2F)cn1

- Ki [2]: 0.0099 µM
- Ratio Ki [1]: 2.1
- Ki [4]: 0.019 µM
- Ki (D(2) dopamine receptor): > 2 µM
SMILES: N#Cc1cc(F)ccc1/C=C/c1ccc(S(=O)(=O)c2ccccc2F)cn1
- Ki [3]: 1.5 µM

- Ki [2]: 0.0007 µM
- Ki [4]: 0.025 µM
- Ki (D(2) dopamine receptor): > 2 µM
SMILES: [O-][S+](c1ccccc1)c1ccc(/C=C/c2ccc(F)cc2F)nc1 (single isomer, unassigned; form 2) [listing 1 of 2 here]
- Ki [3]: 6.5 µM

- Ki [2]: 0.0046 µM
- Ratio Ki [1]: 35
- Ki [4]: 0.16 µM
- Ki (D(2) dopamine receptor): > 2 µM
SMILES: [O-][S+](c1ccc(/C=C/c2ccc(F)cc2)nc1)c1ccccc1F (configuration not stated)
- Ki [3]: 2.9 µM

- Ki [2]: 0.03 µM
- Ki [4]: 2.4 µM
- Ki (D(2) dopamine receptor; cho): > 2 µM
SMILES: [O-][S+](c1ccccc1)c1ccc(/C=C/c2ccc(F)cc2F)nc1 (single isomer, unassigned; form 1) [listing 2 of 2 here]
- Ki [3]: 4.2 µM

- Ki [2]: 0.0026 µM
- Ratio Ki [1]: 160
- Ki [4]: 0.41 µM
- Ki (D(2) dopamine receptor): > 1 µM
SMILES: O=S(=O)(c1ccc(/C=C/c2ccc(F)cc2F)nc1)c1ccccc1F
- Ki [3]: > 9 µM

- Ki [2]: 0.0018 µM
- Ratio Ki [1]: 36
- Ki [4]: 0.064 µM
- Ki (D(2) dopamine receptor): > 2 µM
SMILES: O=S(=O)(c1ccc(/C=C/c2ccc(F)cc2Cl)nc1)c1ccccc1F
- Ki [3]: 4.8 µM

- Ki [2]: 0.00019 µM
- Ratio Ki [1]: 3000
- Ki [4]: 0.58 µM
- Ki (D(2) dopamine receptor): > 2 µM
SMILES: O=S(=O)(c1ccc(/C=C/c2ccc(F)cc2O)nc1)c1ccccc1F
- Ki [3]: 2.1 µM

- Ki [2]: 0.0074 µM
- Ratio Ki [1]: > 540
- Ki [4]: > 4 µM
- Ki (D(2) dopamine receptor): > 1 µM
SMILES: O=S(=O)(c1ccccc1)c1ccc(/C=C/c2ccc(F)cc2)nc1
- Ki [3]: > 9 µM

- Ki [2]: 0.019 µM
- Ratio Ki [1]: > 210
- Ki [4]: > 4 µM
- Ki (D(2) dopamine receptor): > 1 µM
SMILES: O=S(=O)(c1ccc(F)cc1)c1ccc(CCc2ccc(F)cc2)cn1
- Ki [3]: 6.9 µM

- Ki [2]: 0.023 µM
- Ki [4]: 2.7 µM
- Ki (D(2) dopamine receptor): > 1 µM
SMILES: O=S(=O)(c1ccc(F)cc1)c1ccc(CCc2ccc(F)cc2)nc1

- Ki [2]: 0.0035 µM
- Ki [4]: 0.043 µM
- Ki (D(2) dopamine receptor): > 2 µM
SMILES: [O-][S+](c1ccc(/C=C/c2ccc(F)cc2F)nc1)c1ccccc1F (configuration not stated)

Continued, molecule first:

SMILES: O=S(=O)(c1ccc(/C=C/c2ccccc2O)nc1)c1ccccc1F
- Ki [2]: 0.0036 µM
- Ratio Ki [1]: 220
- Ki [3]: 1.4 µM
- Ki [4]: 0.81 µM
- Ki (D(2) dopamine receptor): > 2 µM

SMILES: O=S(=O)(c1ccc(F)cc1)C1(F)CCN(CCc2ccc(F)cc2F)CC1
- Ratio Ki [1]: 460
- Ki [3]: 5.6 µM

SMILES: O=S(=O)(c1ccc(/C=C/c2ccncc2)nc1)c1ccccc1F
- Ki [2]: 0.79 µM
- Ratio Ki [1]: > 5
- Ki [3]: 4.2 µM
- Ki [4]: > 4 µM
- Ki (D(2) dopamine receptor): > 2 µM

SMILES: O=S(=O)(c1ccc(/C=C/c2ccc(F)cc2)nc1)c1cccc(F)c1
- Ki [2]: 0.0096 µM
- Ratio Ki [1]: > 420
- Ki [3]: > 9 µM
- Ki [4]: > 4 µM
- Ki (D(2) dopamine receptor): > 1 µM

SMILES: O=S(=O)(c1ccc(F)cc1)c1ccc(/C=C/c2ccc(F)cc2)cn1
- Ki [2]: 0.028 µM
- Ratio Ki [1]: > 140
- Ki [3]: 3.3 µM
- Ki [4]: > 4 µM
- Ki (D(2) dopamine receptor): > 1 µM

SMILES: O=S(=O)(c1ccc(/C=C/c2ccccc2F)nc1)c1ccccc1F
- Ki [2]: 0.0026 µM
- Ratio Ki [1]: > 1500
- Ki [3]: > 9 µM
- Ki [4]: > 4 µM
- Ki (D(2) dopamine receptor): > 2 µM

SMILES: Cc1cc(F)ccc1/C=C/c1ccc(S(=O)(=O)c2ccccc2F)cn1
- Ki [2]: 0.0082 µM
- Ratio Ki [1]: 27
- Ki [3]: 5 µM
- Ki [4]: 0.22 µM
- Ki (D(2) dopamine receptor): > 2 µM

SMILES: O=S(=O)(c1ccc(/C=C/c2ccc(F)cc2)nc1)c1ccccc1F
- Ki [2]: 0.0054 µM
- Ratio Ki [1]: > 740
- Ki [3]: > 9 µM
- Ki [4]: > 4 µM
- Ki (D(2) dopamine receptor): > 1 µM

SMILES: [O-][S+](c1ccccc1)c1ccc(/C=C/c2ccc(F)cc2F)nc1 (stereo in doubt; 30) [listing 1 of 2 here]
- Activity (Rattus norvegicus): 90%
- Ki [2]: 0.00079 µM
- concentration at 1 h [5]: 1070 nM
- Ki [3]: 2.8 µM
- concentration at 1 h [6]: 230 nM
- Ki [4]: 0.03 µM
- Ki (D(2) dopamine receptor; cho): > 2 µM

SMILES: O=S(=O)(c1ccccc1)c1ccc(/C=C/c2ccc(F)cc2F)nc1
- Activity (Rattus norvegicus): 45%
- Ki [2]: 0.00086 µM
- concentration at 1 h [5]: 180 nM
- concentration at 1 h [6]: 80 nM
- Ki [4]: > 4 µM
- Ki (D(2) dopamine receptor): > 2 µM

SMILES: O=S(=O)(c1ccc(F)cc1)c1ccc(/C=C/c2ccc(F)cc2)nc1
- Ki [2]: 0.017 µM
- Ki [4]: > 4 µM
- Ki (D(2) dopamine receptor): > 1 µM

SMILES: [O-][S+](c1ccccc1)c1ccc(/C=C/c2ccc(F)cc2F)nc1 (single isomer, unassigned; form 2) [listing 2 of 2 here]
- Ratio Ki [1]: 36

SMILES: [O-][S+](c1ccccc1)c1ccc(/C=C/c2ccc(F)cc2F)nc1 (stereo in doubt; 30) [listing 2 of 2 here]
- Ratio Ki [1]: 38

SMILES: O=S(=O)(c1ccc(/C=C/c2cccc(F)c2)nc1)c1ccccc1F
- Ki [2]: 0.15 µM
- Ratio Ki [1]: > 27
- Ki [3]: > 9 µM
- Ki [4]: > 4 µM
- Ki (D(2) dopamine receptor): > 2 µM
